ChEMBL document CHEMBL1132437, “Synthesis and antimicrobial activity of 4H-4-oxoquinolizine derivatives: consequences of structural modification at the C-8 position” (1999)
In brackets after ≈: the same amount, converted by molar mass.

Legend:
Type in all cases: functional
Enterococcus faecium = experiment: In vitro antibacterial activity against gram-positive Enterococcus faecium ATCC 8043
Method in brief: (§1)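 Agar dilution MIC determination following the National Committee for Clinical Laboratory Standards recommendations.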

Escherichia coli = experiment: In vitro antibacterial activity against gram negative Escherichia coli KNK 437; method in brief: as §1
Pseudomonas aeruginosa [1] = experiment: In vitro antibacterial activity against Gram-negative Pseudomonas aeruginosa 5007; method in brief: as §1
Burkholderia cepacia = experiment: In vitro antibacterial activity against gram negative Pseudomonas cepacia 2961; method in brief: as §1
Staphylococcus aureus [2] = experiment: In vitro antibacterial activity against gram-positive Staphylococcus aureus 1775; method in brief: as §1
Staphylococcus aureus [3] = experiment: In vitro antibacterial activity against gram-positive Staphylococcus aureus NCTC 10649M; method in brief: as §1
Streptococcus pyogenes = experiment: In vitro antibacterial activity against gram positive Streptococcus pyogenes 930; method in brief: as §1
Pseudomonas aeruginosa [4] = experiment: In vitro antibacterial activity against gram negative P. aeruginosa DPHP 5263; method in brief: as §1
[5] = Enterococcus faecium, ATCC 8043, read-out: MIC
[6] = Escherichia coli, read-out: MIC
[7] = Pseudomonas aeruginosa, read-out: MIC
[8] = Burkholderia cepacia, read-out: MIC
[9] = Staphylococcus aureus, read-out: MIC
[10] = Staphylococcus aureus, NCTC 10649, read-out: MIC
[11] = Streptococcus pyogenes, read-out: MIC
[12] = Pseudomonas aeruginosa, DPHP 5263, read-out: MIC

Structure (SMILES)	MIC (Enterococcus faecium; [5]) [µg/mL]	MIC (Escherichia coli; [6]) [µg/mL]	MIC (Pseudomonas aeruginosa [1]; [7]) [µg/mL]	MIC (Burkholderia cepacia; [8]) [µg/mL]	MIC (Staphylococcus aureus [2]; [9]) [µg/mL]	MIC (Staphylococcus aureus [3]; [10]) [µg/mL]	MIC (Streptococcus pyogenes; [11]) [µg/mL]	MIC (Pseudomonas aeruginosa [4]; [12]) [µg/mL]	MIC (Enterococcus faecium) [µg/mL]	MIC (Escherichia coli) [µg/mL]	MIC (Pseudomonas aeruginosa [4]) [µg/mL]	MIC (Staphylococcus aureus [2]) [µg/mL]	MIC (Staphylococcus aureus [3]) [µg/mL]	MIC (Streptococcus pyogenes) [µg/mL]	MIC (Pseudomonas aeruginosa [1]) [µg/mL]	MIC (Burkholderia cepacia) [µg/mL]
Cc1c(N2C[C@@H]3CCCN[C@@H]3C2)c(F)cn2c(=O)c(C(=O)O)cc(C3CC3)c12	0.1 (≈ 0.259 µM)	0.1 (≈ 0.259 µM)	0.39 (≈ 1.01 µM)	1.56 (≈ 4.05 µM)	0.78 (≈ 2.02 µM)	0.02 (≈ 0.0519 µM)	0.05 (≈ 0.13 µM)									
Cc1c(N2C[C@H](N)[C@H](C3CC3)C2)c(F)cn2c(=O)c(C(=O)O)cc(C3CC3)c12	0.1 (≈ 0.259 µM)	0.2 (≈ 0.519 µM)	0.39 (≈ 1.01 µM)	1.56 (≈ 4.05 µM)	0.78 (≈ 2.02 µM)	0.02 (≈ 0.0519 µM)	0.1 (≈ 0.259 µM)	12.5 (≈ 32.4 µM)								
Cc1c(N2CCC(CN)(C(F)(F)F)C2)c(F)cn2c(=O)c(C(=O)O)cc(C3CC3)c12 (centres undefined)	0.2 (≈ 0.468 µM)	0.39 (≈ 0.912 µM)	1.56 (≈ 3.65 µM)	6.2 (≈ 14.5 µM)	0.39 (≈ 0.912 µM)	0.02 (≈ 0.0468 µM)	0.1 (≈ 0.234 µM)	25 (≈ 58.5 µM)								
Cc1c(N2C[C@@H](N)[C@@H](C3CC3)C2)c(F)cn2c(=O)c(C(=O)O)cc(C3CC3)c12 (stereo in doubt)									0.05 (≈ 0.13 µM)	0.1 (≈ 0.259 µM)	12.5 (≈ 32.4 µM)	0.39 (≈ 1.01 µM)	0.005 (≈ 0.013 µM)	0.02 (≈ 0.0519 µM)		
Cc1c(N2CC[C@@H]3CCNC[C@@H]32)c(F)cn2c(=O)c(C(=O)O)cc(C3CC3)c12	0.2 (≈ 0.519 µM)	0.39 (≈ 1.01 µM)	0.78 (≈ 2.02 µM)	3.1 (≈ 8.04 µM)	6.2 (≈ 16.1 µM)	0.05 (≈ 0.13 µM)		6.2 (≈ 16.1 µM)								
Cc1c(N2CCC(CNCCF)C2)c(F)cn2c(=O)c(C(=O)O)cc(C3CC3)c12 (centres undefined)	0.02 (≈ 0.0493 µM)	0.2 (≈ 0.493 µM)	0.78 (≈ 1.92 µM)	3.1 (≈ 7.65 µM)	0.1 (≈ 0.247 µM)	0.002 (≈ 0.00493 µM)	0.002 (≈ 0.00493 µM)	12.5 (≈ 30.8 µM)								
CN[C@H]1CCN(c2c(F)cn3c(=O)c(C(=O)O)cc(C4CC4)c3c2C)C1	0.1 (≈ 0.278 µM)	0.05 (≈ 0.139 µM)	0.2 (≈ 0.556 µM)	1.56 (≈ 4.34 µM)	1.56 (≈ 4.34 µM)	0.02 (≈ 0.0556 µM)	0.05 (≈ 0.139 µM)									
Cc1c(N2CC[C@H](NCC(F)(F)F)C2)c(F)cn2c(=O)c(C(=O)O)cc(C3CC3)c12	0.39 (≈ 0.912 µM)	1.56 (≈ 3.65 µM)	3.1 (≈ 7.25 µM)	3.1 (≈ 7.25 µM)	0.78 (≈ 1.82 µM)	0.02 (≈ 0.0468 µM)	0.39 (≈ 0.912 µM)	> 100								
Cc1c(N2CCCC(N)C2)c(F)cn2c(=O)c(C(=O)O)cc(C3CC3)c12 (centres undefined)	0.05 (≈ 0.139 µM)	0.1 (≈ 0.278 µM)	0.2 (≈ 0.556 µM)	0.78 (≈ 2.17 µM)	0.39 (≈ 1.09 µM)	0.01 (≈ 0.0278 µM)	0.02 (≈ 0.0556 µM)	3.1 (≈ 8.63 µM)								
Cc1c(N2CC[C@H](C)[C@H](N)C2)c(F)cn2c(=O)c(C(=O)O)cc(C3CC3)c12 (stereo in doubt)									0.2 (≈ 0.536 µM)	0.2 (≈ 0.536 µM)		1.56 (≈ 4.18 µM)	0.05 (≈ 0.134 µM)	0.1 (≈ 0.268 µM)	0.78 (≈ 2.09 µM)	1.56 (≈ 4.18 µM)
Cc1c(N2CC[C@@H](C)[C@@H](N)C2)c(F)cn2c(=O)c(C(=O)O)cc(C3CC3)c12	0.39 (≈ 1.04 µM)	0.78 (≈ 2.09 µM)	1.56 (≈ 4.18 µM)	6.2 (≈ 16.6 µM)	3.1 (≈ 8.3 µM)	0.1 (≈ 0.268 µM)	0.39 (≈ 1.04 µM)	12.5 (≈ 33.5 µM)								
Cc1c(N2CC[C@@H](N)C2)c(F)cn2c(=O)c(C(=O)O)cc(C3CC3)c12	0.05 (≈ 0.145 µM)	0.05 (≈ 0.145 µM)		0.78 (≈ 2.26 µM)	1.56 (≈ 4.52 µM)	0.02 (≈ 0.0579 µM)										
Cc1c(N2C[C@@H]3OCC[C@]3(CN)C2)c(F)cn2c(=O)c(C(=O)O)cc(C3CC3)c12	0.05 (≈ 0.125 µM)	0.2 (≈ 0.498 µM)	0.39 (≈ 0.972 µM)	3.1 (≈ 7.72 µM)	0.78 (≈ 1.94 µM)	0.005 (≈ 0.0125 µM)		6.2 (≈ 15.4 µM)								
CN[C@H]1CN(c2c(F)cn3c(=O)c(C(=O)O)cc(C4CC4)c3c2C)C[C@@H]1C	0.2 (≈ 0.536 µM)	0.2 (≈ 0.536 µM)	3.1 (≈ 8.3 µM)	0.78 (≈ 2.09 µM)	0.78 (≈ 2.09 µM)	0.05 (≈ 0.134 µM)	0.1 (≈ 0.268 µM)	12.5 (≈ 33.5 µM)								
Cc1c(N2CCCCC2)c(F)cn2c(=O)c(C(=O)O)cc(C3CC3)c12	0.39 (≈ 1.13 µM)	3.1 (≈ 9 µM)	3.1 (≈ 9 µM)	3.1 (≈ 9 µM)	0.78 (≈ 2.26 µM)	0.05 (≈ 0.145 µM)	0.2 (≈ 0.581 µM)	> 100								
Cc1c(N2C[C@H]3CCNC[C@@H]3C2)c(F)cn2c(=O)c(C(=O)O)cc(C3CC3)c12	0.2 (≈ 0.519 µM)	0.2 (≈ 0.519 µM)	0.39 (≈ 1.01 µM)	0.39 (≈ 1.01 µM)	6.2 (≈ 16.1 µM)	0.05 (≈ 0.13 µM)	0.05 (≈ 0.13 µM)	6.2 (≈ 16.1 µM)								
Cc1c(N2C[C@@H]3COC[C@]3(CN)C2)c(F)cn2c(=O)c(C(=O)O)cc(C3CC3)c12	0.05 (≈ 0.125 µM)	0.1 (≈ 0.249 µM)	6.2 (≈ 15.4 µM)	6.2 (≈ 15.4 µM)	3.1 (≈ 7.72 µM)	0.01 (≈ 0.0249 µM)	0.02 (≈ 0.0498 µM)	6.2 (≈ 15.4 µM)								
Cc1c(N2CCC(CN)C2)c(F)cn2c(=O)c(C(=O)O)cc(C3CC3)c12 (centres undefined)	0.01 (≈ 0.0278 µM)	0.05 (≈ 0.139 µM)		0.39 (≈ 1.09 µM)	0.39 (≈ 1.09 µM)	0.002 (≈ 0.00556 µM)										
Cc1c(N2CC[C@@H]3CNC[C@@H]32)c(F)cn2c(=O)c(C(=O)O)cc(C3CC3)c12	0.1 (≈ 0.269 µM)	0.2 (≈ 0.538 µM)		3.1 (≈ 8.35 µM)	6.2 (≈ 16.7 µM)	0.05 (≈ 0.135 µM)										
Cc1c(N2C[C@@H](N)[C@H](C3CC3)C2)c(F)cn2c(=O)c(C(=O)O)cc(C3CC3)c12 (stereo in doubt; 3t)	0.1 (≈ 0.259 µM)	0.1 (≈ 0.259 µM)	0.78 (≈ 2.02 µM)	0.78 (≈ 2.02 µM)	0.78 (≈ 2.02 µM)		0.05 (≈ 0.13 µM)	6.2 (≈ 16.1 µM)					0.01 (≈ 0.0259 µM)			
Cc1c(N2CCCN2C)c(F)cn2c(=O)c(C(=O)O)cc(C3CC3)c12	0.39 (≈ 1.13 µM)	3.1 (≈ 8.98 µM)	3.1 (≈ 8.98 µM)	1.56 (≈ 4.52 µM)	3.1 (≈ 8.98 µM)	0.02 (≈ 0.0579 µM)	0.39 (≈ 1.13 µM)	> 100								
Cc1c(N2CCC(N(C)C3CC3)C2)c(F)cn2c(=O)c(C(=O)O)cc(C3CC3)c12 (centres undefined)	0.2 (≈ 0.501 µM)	0.39 (≈ 0.976 µM)	0.78 (≈ 1.95 µM)	3.1 (≈ 7.76 µM)	1.56 (≈ 3.91 µM)	0.05 (≈ 0.125 µM)	0.2 (≈ 0.501 µM)	100 (≈ 250 µM)								
Cc1c(N2C[C@H](C)[C@@H](N)C2)c(F)cn2c(=O)c(C(=O)O)cc(C3CC3)c12	0.2 (≈ 0.556 µM)	0.1 (≈ 0.278 µM)	0.39 (≈ 1.09 µM)	0.78 (≈ 2.17 µM)	0.78 (≈ 2.17 µM)	0.05 (≈ 0.139 µM)	0.1 (≈ 0.278 µM)	3.1 (≈ 8.63 µM)								
CN[C@@H]1CN(c2c(F)cn3c(=O)c(C(=O)O)cc(C4CC4)c3c2C)C[C@H]1C (stereo in doubt)	0.1 (≈ 0.268 µM)		0.2 (≈ 0.536 µM)	0.78 (≈ 2.09 µM)		0.01 (≈ 0.0268 µM)				0.05 (≈ 0.134 µM)	3.1 (≈ 8.3 µM)	0.39 (≈ 1.04 µM)		0.02 (≈ 0.0536 µM)		
Cc1c(N2CCC(O)C2)c(F)cn2c(=O)c(C(=O)O)cc(C3CC3)c12 (centres undefined)	0.05 (≈ 0.144 µM)	0.2 (≈ 0.577 µM)		0.1 (≈ 0.289 µM)	0.2 (≈ 0.577 µM)	0.005 (≈ 0.0144 µM)										
Cc1c(N2C[C@@H]3CCCC[C@]3(N)C2)c(F)cn2c(=O)c(C(=O)O)cc(C3CC3)c12	0.2 (≈ 0.501 µM)	0.78 (≈ 1.95 µM)	1.56 (≈ 3.91 µM)	1.56 (≈ 3.91 µM)	1.56 (≈ 3.91 µM)	0.05 (≈ 0.125 µM)	0.2 (≈ 0.501 µM)	25 (≈ 62.6 µM)								
